# Bridge positions count the residues as written; N and C are the ends. Square brackets hold non-standard residues; d marks the D form. Peptide text beside a SMILES is read from it. * marks the point of attachment. Ileψ(thiazoline)Cys = CC[C@H](C)[C@H](N)C1=N[C@H](C(=O)*)CS1; dOrn = NCCC[C@@H](N)C(=O)O
# Assays:
# Insulin-degrading enzyme = target: T1, Insulin-degrading enzyme (Mus musculus, UniProt Q9JHR7); assay: Inhibition of mouse His-tagged IDE (42 to 1019 residues) using fluorophore/quencher-tagged RPPGFSAFK(Dnp)-OH peptide as substrate preincubated for 10 mins followed by substrate addition measured over 5 mins by TR-FRET assay
# T1 sequence (Q9JHR7 whole entry): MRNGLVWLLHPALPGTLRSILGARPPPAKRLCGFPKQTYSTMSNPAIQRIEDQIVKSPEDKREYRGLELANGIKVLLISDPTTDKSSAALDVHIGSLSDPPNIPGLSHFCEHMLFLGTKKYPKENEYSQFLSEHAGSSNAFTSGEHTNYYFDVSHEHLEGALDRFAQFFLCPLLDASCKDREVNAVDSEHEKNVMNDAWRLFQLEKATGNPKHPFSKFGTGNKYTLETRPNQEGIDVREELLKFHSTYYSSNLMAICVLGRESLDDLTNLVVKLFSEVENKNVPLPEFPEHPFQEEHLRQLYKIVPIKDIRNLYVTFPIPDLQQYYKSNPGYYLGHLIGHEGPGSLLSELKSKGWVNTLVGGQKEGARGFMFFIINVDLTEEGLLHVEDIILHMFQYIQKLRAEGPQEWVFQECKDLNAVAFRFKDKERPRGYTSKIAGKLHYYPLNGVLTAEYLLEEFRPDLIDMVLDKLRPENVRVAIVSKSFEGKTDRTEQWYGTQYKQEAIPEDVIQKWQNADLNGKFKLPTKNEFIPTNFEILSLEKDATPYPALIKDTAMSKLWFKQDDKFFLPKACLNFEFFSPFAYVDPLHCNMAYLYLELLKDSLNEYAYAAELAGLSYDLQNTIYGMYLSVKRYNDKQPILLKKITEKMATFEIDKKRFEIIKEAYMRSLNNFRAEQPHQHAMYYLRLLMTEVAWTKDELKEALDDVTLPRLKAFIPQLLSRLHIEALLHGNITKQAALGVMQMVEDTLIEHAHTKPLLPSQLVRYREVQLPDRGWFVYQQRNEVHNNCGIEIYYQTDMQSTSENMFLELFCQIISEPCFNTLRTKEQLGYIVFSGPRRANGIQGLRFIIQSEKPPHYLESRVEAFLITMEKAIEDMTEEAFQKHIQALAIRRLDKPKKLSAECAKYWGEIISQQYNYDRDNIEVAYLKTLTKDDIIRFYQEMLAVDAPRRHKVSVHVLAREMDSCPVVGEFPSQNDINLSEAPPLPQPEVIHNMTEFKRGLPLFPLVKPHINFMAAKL
# HeLa = assay: Cytotoxicity against human HeLa cells assessed as reduction in cell viability at <300 uM after 24 hrs at 310 K by MTT assay; format: cell-based
# In short: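 HeLa cells were grown overnight in DMEM with 10% FBS, then exposed to serial dilutions starting at 300 μM in medium with 5% FBS for 24 h at 310 K under 5% CO2. MTT was added for a further 4 h and formazan absorbance read at 490 nm. Three independent experiments in duplicate.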
# [1] = Hemolytic activity against mouse RBC at 300 uM after 1 hr at 310 K; format: ADME, cell-based, Erythrocyte; settings: mouse red blood cells (erythrocytes), read-out: Activity
# In short: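 Fresh mouse red cells were washed six times and suspended at 1 × 10^8 cells/mL in PBS. Peptides at 2.3–300 μM were added for 1 h at 310 K. After centrifugation, hemoglobin in the supernatant was read at 576 nm. PBS served as 0% and 0.1% Triton X-100 as 100% lysis. Three independent experiments in duplicate.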
# [2] = Drug uptake in human HeLa cells at 5 uM using FITC-labeled compound after 2 hrs at 310 K by DAPI-staining based confocal microscopy; format: ADME, cell-based
# [3] = Drug uptake in human HeLa cells at 5 uM using FITC-labeled compound after 2 hrs at 310 K by trypan blue-fluorescence based FACS analysis; format: ADME, cell-based
# In short: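 HeLa cells were grown overnight in DMEM with 10% FBS, then given 5 μM FITC-labelled peptide in FBS-free medium for 2 h at 310 K. Cells were washed with PBS and 0.4% trypan blue, trypsinized and washed. Mean fluorescence was measured by flow cytometry with gated cell counts. Three independent experiments.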
Compound,IC50 (Insulin-degrading enzyme) [nM],also measured
CC(C)C[C@H](NC(=O)[C@H](C)NC(=O)[C@H](CCC(=O)O)NC(=O)[C@@H]1CCCN1C(=O)[C@H]1CCCN1C(=O)[C@H](Cc1ccccc1)NC(=O)[C@@H](N)CCCNC(=N)N)C(=O)N[C@@H](Cc1ccc(O)cc1)C(N)=O,> 20000,
CC(=O)N[C@@H](CCC(=O)O)C(=O)N[C@@H](Cc1ccccc1)C(=O)N[C@@H](CC(C)C)C(=O)N[C@@H](Cc1c[nH]c2ccccc12)C(=O)N[C@@H](C)C(=O)NCC(=O)N1CCC[C@@H]1C(=O)N1CCC[C@H]1C(=O)N[C@@H](Cc1ccc(O)cc1)C(=O)N[C@@H](C)C(=O)N[C@@H](CS)C(=O)N[C@H](C(=O)NCC(=O)N[C@@H](CCCNC(=N)N)C(=O)N[C@@H](CC(C)C)C(=O)N[C@@H](CCC(=O)O)C(N)=O)C(C)C,,"Activity (HeLa): Non-Toxic; hemolysis at 1 h, 300 µM [1]: < 10%"
CC(C)C[C@H](NC(=O)[C@@H]1CSC[C@H](NC(=O)[C@H](Cc2ccccc2)NC(=O)[C@H](CCCNC(=N)N)NC(=O)[C@H](Cc2c[nH]c3ccccc23)NC(=O)[C@@H](N)CCC(=O)O)C(=O)NCC(=O)N2CCC[C@@H]2C(=O)N2CCC[C@H]2C(=O)N[C@@H](CCC(=O)O)C(=O)N1)C(=O)N[C@@H](Cc1ccc(O)cc1)C(=O)N[C@@H](CC(C)C)C(=O)N[C@H](C(=O)N[C@H](CS)C(=O)NCC(N)=O)C(C)C,60,
CC(C)C[C@H](NC(=O)[C@H](C)NC(=O)[C@@H](N)CCC(=O)O)C(=O)N[C@@H](Cc1ccc(O)cc1)C(=O)N[C@@H](CC(C)C)C(=O)N[C@H](C(=O)N[C@@H](CS)C(=O)NCC(=O)N1CCC[C@@H]1C(=O)N1CCC[C@H]1C(=O)N[C@@H](Cc1ccccc1)C(=O)N[C@@H](CCCNC(=N)N)C(=O)N[C@@H](Cc1c[nH]c2ccccc12)C(=O)N[C@@H](CCC(=O)O)C(N)=O)C(C)C,170,
CC(C)C[C@H](NC(=O)[C@@H]1CSC[C@H](NC(=O)[C@H](Cc2ccccc2)NC(=O)[C@H](CCCNC(=N)N)NC(=O)[C@H](Cc2c[nH]c3ccccc23)NC(=O)[C@@H](N)CCC(=O)O)C(=O)NCC(=O)NCC(=O)NCC(=O)N2CCC[C@@H]2C(=O)N2CCC[C@H]2C(=O)N[C@@H](CCC(=O)O)C(=O)N1)C(=O)N[C@@H](Cc1ccc(O)cc1)C(=O)N[C@@H](CC(C)C)C(=O)N[C@H](C(=O)N[C@H](CS)C(=O)NCC(N)=O)C(C)C,77,
CC(C)C[C@H](NC(=O)[C@@H]1CNC(=O)C[C@H](NC(=O)[C@H](Cc2ccccc2)NC(=O)[C@H](CCCNC(=N)N)NC(=O)[C@H](Cc2c[nH]c3ccccc23)NC(=O)[C@@H](N)CCC(=O)O)C(=O)NCC(=O)NCC(=O)NCC(=O)N2CCC[C@@H]2C(=O)N2CCC[C@H]2C(=O)N[C@@H](CCC(=O)O)C(=O)N1)C(=O)N[C@@H](Cc1ccc(O)cc1)C(=O)N[C@@H](CC(C)C)C(=O)N[C@H](C(=O)N[C@@H](CS)C(=O)NCC(N)=O)C(C)C,44,Drug uptake [2]: Active; Drug uptake [3]: Active
CC(C)C[C@H](NC(=O)[C@H](C)NC(=O)[C@H](CCC(=O)O)NC(=O)[C@@H]1CCCN1C(=O)[C@H]1CCCN1C(=O)[C@H](Cc1ccccc1)NC(=O)[C@H](CCCNC(=N)N)NC(=O)[C@H](Cc1c[nH]c2ccccc12)NC(=O)[C@@H](N)CCC(=O)O)C(=O)N[C@@H](Cc1ccc(O)cc1)C(=O)N[C@@H](CC(C)C)C(=O)N[C@H](C(N)=O)C(C)C,86,

# Now from value to compound, other results behind:
IC50 (Insulin-degrading enzyme) [nM],Compound,also measured
601,CC(C)C[C@H](NC(=O)[C@H](C)NC(=O)[C@H](CCC(=O)O)NC(=O)[C@@H]1CCCN1C(=O)[C@H]1CCCN1C(=O)[C@H](Cc1ccccc1)NC(=O)[C@H](CCCNC(=N)N)NC(=O)[C@H](Cc1c[nH]c2ccccc12)NC(=O)[C@@H](N)CCC(=O)O)C(=O)N[C@@H](Cc1ccc(O)cc1)C(N)=O,
300,CC(C)C[C@H](NC(=O)[C@H](C)NC(=O)[C@H](CCC(=O)O)NC(=O)CNC(=O)CNC(=O)[C@H](Cc1ccccc1)NC(=O)[C@H](CCCNC(=N)N)NC(=O)[C@H](Cc1c[nH]c2ccccc12)NC(=O)[C@@H](N)CCC(=O)O)C(=O)N[C@@H](Cc1ccc(O)cc1)C(=O)N[C@@H](CC(C)C)C(=O)N[C@H](C(=O)N[C@@H](CS)C(=O)NCC(N)=O)C(C)C (H-EWRFGGEALYLVCG-NH2),"Drug uptake [2]: Active; Drug uptake [3]: Active; hemolysis at 1 h, 300 µM [1]: < 10%"
> 20000,CC(C)C[C@H](NC(=O)[C@H](C)NC(=O)[C@H](CCC(=O)O)NC(=O)[C@@H]1CCCN1C(=O)[C@H]1CCCN1C(=O)[C@H](Cc1ccccc1)NC(=O)[C@@H](N)CCCNC(=N)N)C(=O)N[C@@H](Cc1ccc(O)cc1)C(=O)N[C@@H](CC(C)C)C(=O)N[C@H](C(N)=O)C(C)C,
> 200000,CC[C@H](C)[C@H](N)C1=N[C@H](C(=O)N[C@@H](CC(C)C)C(=O)N[C@H](CCC(=O)O)C(=O)N[C@H](C(=O)N[C@H]2CCCCNC(=O)[C@H](CC(N)=O)NC(=O)[C@@H](CC(=O)O)NC(=O)[C@H](Cc3cnc[nH]3)NC(=O)[C@@H](Cc3ccccc3)NC(=O)[C@H]([C@@H](C)CC)NC(=O)[C@@H](CCCN)NC2=O)[C@@H](C)CC)CS1 [BACITRACIN] ({Ileψ(thiazoline)Cys}-L[dE]IK[dOrn]I[dF]H[dD]N; lactam 4-C),
230,CC(C)C[C@H](NC(=O)[C@H](C)NC(=O)[C@@H](N)CCC(=O)O)C(=O)N[C@@H](Cc1ccc(O)cc1)C(=O)N[C@@H](CC(C)C)C(=O)N[C@H](C(=O)N[C@@H](CS)C(=O)NCC(N)=O)C(C)C (H-EALYLVCG-NH2),
74,CC(C)C[C@H](NC(=O)[C@H](C)NC(=O)[C@H](CCC(=O)O)NC(=O)[C@@H]1CCCN1C(=O)[C@H]1CCCN1C(=O)[C@H](Cc1ccccc1)NC(=O)[C@H](CCCNC(=N)N)NC(=O)[C@H](Cc1c[nH]c2ccccc12)NC(=O)[C@@H](N)CCC(=O)O)C(=O)N[C@@H](Cc1ccc(O)cc1)C(=O)N[C@@H](CC(C)C)C(=O)N[C@H](C(=O)N[C@H](CS)C(=O)NCC(N)=O)C(C)C,Drug uptake [2]: Active; Drug uptake [3]: Active
